Experimental data from article PMC11260088 (Proceedings of the National Academy of Sciences of the …, 2024).
Bridge positions count the residues as written; N and C are the ends. Square brackets hold non-standard residues; d marks the D form. Peptide text beside a SMILES is read from it. * marks the point of attachment. X1 = CC[C@H](C)CCCCC(=O)*; Dab = NCC[C@H](N)C(=O)O

Columns and labels:
E. coli ATCC 25922 = assay: MIC, broth microdilution; format: cell-based; conditions: LB + 0.3 mM ZnSO4, 37 °C, 18 h, median of min. triplicates
Outline: (§1)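 Strains from glycerol stocks were grown overnight on blood agar at 37 °C. Single colonies went into TSB and grew to OD600 0.5, then were diluted 100-fold in LB + 0.3 mM ZnSO4 to 10^6 CFU/mL. Two-fold serial dilutions of test compound were made in triplicate in the same medium and mixed 1:1 with inoculum. Plates ran 18 h at 37 °C at 600 rpm. MIC was the median of at least triplicates, read visually.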

E. faecium E7413 (vanA) = assay: MIC, broth microdilution; format: cell-based; conditions: LB + 0.3 mM ZnSO4
Outline: as §1

E. faecium E1130 (vanA) = assay: MIC, broth microdilution; format: cell-based; conditions: LB + 0.3 mM ZnSO4
Outline: as §1

E. faecium E0506 (vanA) = assay: MIC, broth microdilution; format: cell-based; conditions: LB + 0.3 mM ZnSO4
Outline: as §1

E. faecium E1679 (vanA) = assay: MIC, broth microdilution; format: cell-based; conditions: LB + 0.3 mM ZnSO4
Outline: as §1

E. faecium E0013 (vanA) = assay: MIC, broth microdilution; format: cell-based; conditions: LB + 0.3 mM ZnSO4
Outline: as §1

E. faecium E1763 (vanA) = assay: MIC, broth microdilution; format: cell-based; conditions: LB + 0.3 mM ZnSO4
Outline: as §1

E. faecium E0072 (vanA) = assay: MIC, broth microdilution; format: cell-based; conditions: LB + 0.3 mM ZnSO4
Outline: as §1

E. faecium E0321 (vanA) = assay: MIC, broth microdilution; format: cell-based; conditions: LB + 0.3 mM ZnSO4
Outline: as §1

E. faecium E7312 (vanA) = assay: MIC, broth microdilution; format: cell-based; conditions: LB + 0.3 mM ZnSO4
Outline: as §1

E. faecium E6016 (vanA) = assay: MIC, broth microdilution; format: cell-based; conditions: LB + 0.3 mM ZnSO4
Outline: as §1

E. faecium E2373 (vanA) = assay: MIC, broth microdilution; format: cell-based; conditions: LB + 0.3 mM ZnSO4
Outline: as §1

E. faecium E0745 (vanA) = assay: MIC, broth microdilution; format: cell-based; conditions: LB + 0.3 mM ZnSO4
Outline: as §1

E. faecium E2297 (vanA) = assay: MIC, broth microdilution; format: cell-based; conditions: LB + 0.3 mM ZnSO4
Outline: as §1

E. faecium E0300 (vanA) = assay: MIC, broth microdilution; format: cell-based; conditions: LB + 0.3 mM ZnSO4
Outline: as §1

E. faecium E7319 (vanA) = assay: MIC, broth microdilution; format: cell-based; conditions: LB + 0.3 mM ZnSO4
Outline: as §1

E. faecium E1441 (vanA) = assay: MIC, broth microdilution; format: cell-based; conditions: LB + 0.3 mM ZnSO4
Outline: as §1

E. faecium E0333 (vanA) = assay: MIC, broth microdilution; format: cell-based; conditions: LB + 0.3 mM ZnSO4
Outline: as §1

E. faecium E155 (vanA) = assay: MIC, broth microdilution; format: cell-based, Enterococcus faecium
Outline: as §1

[1] = system: panel of E. faecium clinical isolates carrying the vanA vancomycin resistance gene; assay: MIC50 / MIC90 over the VRE panel; format: cell-based
E. faecium E0341 (vanA) = assay: MIC, broth microdilution; format: cell-based; conditions: LB + 0.3 mM ZnSO4
Outline: as §1

B. subtilis 168 = assay: Membrane fluidity, DiIC12 staining; format: cell-based; conditions: 5 × MIC, DiIC12, 0.3 mM ZnSO4, 30 °C, 0 to 60 min
Outline: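 B. subtilis 168 overnight cultures were diluted 1:200 into LB containing 1% DMSO and 2 µg/mL DiIC12. At OD600 0.3 cells were washed in dye-free medium and given 0.3 mM ZnSO4, then treated at 5× MIC, with daptomycin as positive control. Incubation was at 30 °C and 850 rpm, sampling at 0–60 min for fluorescence microscopy on agarose slides. Representative of three independent experiments.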

[2] = degradation product of bacitracin; cited from earlier work
[3] = calculated over 19 vanA E. faecium clinical isolates, LB + 0.3 mM ZnSO4

## CC[C@H](C)CCCCC(=O)N[C@@H](CCN)C(=O)N[C@H](C(=O)N[C@@H](CCN)C(=O)N[C@H]1CCNC(=O)[C@H]([C@@H](C)O)NC(=O)[C@H](CCN)NC(=O)[C@H](CCN)NC(=O)[C@H](CC(C)C)NC(=O)[C@@H](Cc2ccccc2)NC(=O)[C@H](CCN)NC1=O)[C@@H](C)O [Polymyxin B] (X1-[Dab]T[Dab][Dab][Dab][dF]L[Dab][Dab]T; lactam 4-C (inferred); N-terminus assumed)
E. coli ATCC 25922
  MIC E. coli ATCC 25922: 2 mg/L

## CN[C@H](CC(C)C)C(=O)N[C@H]1C(=O)N[C@@H](CC(N)=O)C(=O)N[C@H]2C(=O)N[C@H]3C(=O)N[C@H](C(=O)N[C@H](C(=O)O)c4cc(O)cc(O)c4-c4cc3ccc4O)[C@H](O)c3ccc(c(Cl)c3)Oc3cc2cc(c3O[C@@H]2O[C@H](CO)[C@@H](O)[C@H](O)[C@H]2O[C@H]2C[C@](C)(N)[C@H](O)[C@H](C)O2)Oc2ccc(cc2Cl)[C@H]1O [Vancomycin]
E. faecium E7413 (vanA)
  MIC E. faecium E7413 vanA: >64 mg/L
E. faecium E1130 (vanA)
  MIC E. faecium E1130 vanA: >64 mg/L
E. faecium E0506 (vanA)
  MIC E. faecium E0506 vanA: >64 mg/L
E. faecium E1679 (vanA)
  MIC E. faecium E1679 vanA: >64 mg/L
E. faecium E0013 (vanA)
  MIC E. faecium E0013 vanA: >64 mg/L
E. faecium E1763 (vanA)
  MIC E. faecium E1763 vanA: >64 mg/L
E. faecium E0072 (vanA)
  MIC E. faecium E0072 vanA: >64 mg/L
E. faecium E0321 (vanA)
  MIC E. faecium E0321 vanA: >64 mg/L
E. faecium E7312 (vanA)
  MIC E. faecium E7312 vanA: >64 mg/L
E. faecium E6016 (vanA)
  MIC E. faecium E6016 vanA: >64 mg/L
E. faecium E2373 (vanA)
  MIC E. faecium E2373 vanA: >64 mg/L
E. faecium E0745 (vanA)
  MIC E. faecium E0745 vanA: >64 mg/L
E. faecium E2297 (vanA)
  MIC E. faecium E2297 vanA: >64 mg/L
E. faecium E0300 (vanA)
  MIC E. faecium E0300 vanA: >64 mg/L
E. faecium E7319 (vanA)
  MIC E. faecium E7319 vanA: >64 mg/L
E. faecium E1441 (vanA)
  MIC E. faecium E1441 vanA: >64 mg/L
E. faecium E0333 (vanA)
  MIC E. faecium E0333 vanA: >64 mg/L
E. faecium E155 (vanA); LB + 0.3 mM ZnSO4, 37 °C, 18 h, median of min. triplicates
  MIC E. faecium E155 vanA: >64 mg/L
E. faecium E155 (vanA); Table 2, LB + 0.3 mM ZnSO4
  MIC E. faecium E155 vanA: >64 mg/L
[1]; broader selection of VRE strains all carrying the vanA gene
  MIC for vancomycin, all strains of the vanA VRE selection: ≥ 64 mg/L
[1]; [3]
  MIC50: >64 mg/L
  MIC90: >64 mg/L
E. faecium E0341 (vanA)
  MIC E. faecium E0341 vanA: >64 mg/L

## Bacitracin
B. subtilis 168
  formation of regions of increased fluidity (RIF): to a much lesser degree

## Bacitracin F
[2]
  nephrotoxicity: nephrotoxic
